Measured values taken from ChEMBL document CHEMBL3259517, “Synthesis and evaluation of phosphorus containing, specific CDK9/CycT1 inhibitors” (J Med Chem, 2014).
The source made the active and inactive calls. The rule behind the calls is not given here.

Legend:
CDK9/cyclin T1 = CDK9/cyclin T1 (Homo sapiens, UniProt P50750); assay: Inhibition of CDK9/CycT1 (unknown origin) using TAMRA-Rbtide and ATP as substrate after 1 hr; assay type: protein-complex assay
[1] = target: Cyclin-dependent kinase 2/cyclin E1 (Homo sapiens) (UniProt P24864+P24941); assay: Inhibition of CDK2/CycE (unknown origin) using FAM labeled peptide as substrate at 10 uM by IMAP FAM FP assay; assay type: protein-complex assay
Procedure, shortened: (§1)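 Run by contract partners as an IMAP fluorescence polarization assay. […] Enzyme amount was set to give 50% substrate turnover. Compounds were added in DMSO, IMAP binding solution added after the kinase step, then FP read.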

[2] = target: Cyclin-dependent kinase 4/cyclin D1 (Homo sapiens) (UniProt P11802+P24385); assay: Inhibition of CDK4/CycD1 (unknown origin) using FAM labeled peptide as substrate at 10 uM by IMAP FAM FP assay; assay type: protein-complex assay; procedure, shortened: as §1
[3] = Cytotoxicity against human MT4 cells assessed as cell viability at 2500 nM after 7 days by MTT assay relative to control; assay type: cell-based; conditions: read-out: Activity
Procedure, shortened: (§2)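 MT4 cells (2−3 × 10⁴/well) in RPMI1640 with 10% FCS, penicillin and streptomycin, exposed to compound at 2500 or 1250 nM for 7 days at 37 °C, 5% CO2. MTT added for 4 h, supernatant removed, formazan dissolved in DMSO, absorbance read at 540 nm. Viability expressed relative to untreated cells (100%).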

[4] = Cytotoxicity against human MT4 cells assessed as cell viability at 1250 nM after 7 days by MTT assay relative to control; assay type: cell-based; conditions: read-out: Activity; procedure, shortened: as §2
[5] = system: Human immunodeficiency virus 1; assay: Antiviral activity against HIV1 HTLV-3B infected in human MT4 cells assessed as inhibition of virus proliferation by measuring host cell viability at 1250 nM relative to control; assay type: functional
Procedure, shortened: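 HIV-1 HTLV-IIIB (3400 TCID50/mL per well; titre set by virus yield assay) infected MT4 cells, 2−3 × 10⁴/well in RPMI1640 with 10% FCS, penicillin and streptomycin, cultured as for the 7-day viability assay (37 °C, 5% CO2). Test compounds were at 1250 nM and AZT control at 25 nM. Read-out was MTT (4 h, DMSO, A540), given relative to infected untreated cells (100%).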

[6] = target: CDK9/cyclin T1 (Homo sapiens) (UniProt O60563+P50750); assay: Competitive inhibition of CDK9/CycT1 (unknown origin) using ATP as substrate; assay type: protein-complex assay
Procedure, shortened: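 Kinase inhibition measured with inhibitor held constant at 260 nM across five ATP concentrations, printed as 1.33, 4, 12 (K_mATP), 36 and 108 […]. Ki taken from measured IC50 via the Cheng−Prusoff equation, with the IC50/Ki ratio compared across ATP levels.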

Chain of CDK9/cyclin T1 (O60563 whole entry): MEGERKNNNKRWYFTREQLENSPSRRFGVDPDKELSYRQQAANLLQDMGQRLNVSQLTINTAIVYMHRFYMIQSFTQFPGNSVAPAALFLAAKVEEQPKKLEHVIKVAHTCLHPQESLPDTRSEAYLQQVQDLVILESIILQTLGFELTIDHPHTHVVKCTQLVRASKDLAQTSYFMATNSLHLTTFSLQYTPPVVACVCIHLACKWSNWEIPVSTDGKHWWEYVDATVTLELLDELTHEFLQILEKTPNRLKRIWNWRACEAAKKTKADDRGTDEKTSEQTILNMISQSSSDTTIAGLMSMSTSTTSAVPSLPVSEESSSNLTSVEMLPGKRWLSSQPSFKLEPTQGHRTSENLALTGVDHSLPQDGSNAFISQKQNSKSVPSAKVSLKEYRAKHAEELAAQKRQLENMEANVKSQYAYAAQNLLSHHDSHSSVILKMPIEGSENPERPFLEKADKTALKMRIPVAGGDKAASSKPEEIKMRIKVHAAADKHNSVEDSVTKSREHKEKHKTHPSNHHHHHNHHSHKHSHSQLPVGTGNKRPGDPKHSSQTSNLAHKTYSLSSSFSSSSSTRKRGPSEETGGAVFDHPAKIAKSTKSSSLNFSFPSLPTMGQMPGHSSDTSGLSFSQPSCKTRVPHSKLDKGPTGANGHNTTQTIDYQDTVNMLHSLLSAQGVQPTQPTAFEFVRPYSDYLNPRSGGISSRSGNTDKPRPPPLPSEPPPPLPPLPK
Chain of CDK9/cyclin T1 (P50750 whole entry): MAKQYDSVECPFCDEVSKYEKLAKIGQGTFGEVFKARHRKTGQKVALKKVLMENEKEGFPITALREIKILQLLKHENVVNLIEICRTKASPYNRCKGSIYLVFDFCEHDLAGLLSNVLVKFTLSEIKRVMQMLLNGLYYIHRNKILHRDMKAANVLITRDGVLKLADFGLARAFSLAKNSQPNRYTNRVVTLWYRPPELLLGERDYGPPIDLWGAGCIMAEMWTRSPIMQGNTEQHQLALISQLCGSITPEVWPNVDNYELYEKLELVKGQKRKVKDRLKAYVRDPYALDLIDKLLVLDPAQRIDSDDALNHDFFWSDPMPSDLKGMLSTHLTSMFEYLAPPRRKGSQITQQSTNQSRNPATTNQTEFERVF

Structure (SMILES) | IC50 (CDK9/cyclin T1) | also measured
CCOP(=O)(Cc1cccc(Nc2cc(-c3cccc(N)c3)ncn2)c1)c1ccccc1 (stereo not drawn) | 1020 nM | 
CCOP(=O)(OCC)c1ccc(Nc2cc(-c3ccccc3OC)ncn2)cc1 | 1020 nM | inhibition [1]: 69%; inhibition [2]: 22%
CCOP(=O)(Cc1ccc(Nc2cc(-c3cccc(N)c3)ncn2)cc1)OCC | 3110 nM | inhibition [1]: 14%; inhibition [2]: 30%
CCP(=O)(O)Cc1cccc(Nc2cc(-c3ccccc3OCc3ccccc3)ncn2)c1 | 163 nM | viability at 168 h, 2.5 µM [3]: 104%; viability at 168 h, 1.25 µM [4]: 110%; Host cell viability relative to infected untreated cells [5]: 124%
CCCP(=O)(Cc1cccc(Nc2cc(-c3ccccc3OCc3ccccc3)ncn2)c1)OCC (stereo not drawn) | 143 nM | viability at 168 h, 2.5 µM [3]: 93%; viability at 168 h, 1.25 µM [4]: 86%; Host cell viability relative to infected untreated cells [5]: 148%
CCOP(=O)(CC)Cc1cccc(Nc2cc(-c3cccc([N+](=O)[O-])c3)ncn2)c1 (stereo not drawn) | 6430 nM | 
CCOP(=O)(CC)Cc1cccc(Nc2cc(-c3ccccc3OCc3ccccc3)ncn2)c1 (stereo not drawn) | 212 nM | viability at 168 h, 2.5 µM [3]: 94%; viability at 168 h, 1.25 µM [4]: 98%; Host cell viability relative to infected untreated cells [5]: 135%
CCOP(=O)(Cc1cccc(Nc2cc(-c3cccc(N)c3)ncn2)c1)OCC | 332 nM | Host cell viability relative to infected untreated cells [5]: 96%
CCOP(=O)(Oc1cccc(Nc2cc(-c3cccc([N+](=O)[O-])c3)ncn2)c1)c1ccccc1 (stereo not drawn) | > 10000 nM | 
CCOP(=O)(CC)c1cccc(Nc2cc(-c3ccccc3OC)ncn2)c1 (stereo not drawn) | 842 nM | 
CCOP(=O)(CC)Cc1cc(Nc2cc(-c3ccccc3OC)ncn2)ccc1C (stereo not drawn) | 366 nM | 
CCOP(=O)(CC)Cc1ccc(Nc2cc(-c3cccc(N)c3)ncn2)cc1 (stereo not drawn) | 7530 nM | 
CCOP(=O)(CC)Cc1ccc(Nc2cc(-c3cccc([N+](=O)[O-])c3)ncn2)cc1 (stereo not drawn) | 7770 nM | 
CCOP(=O)(Oc1cccc(Nc2cc(-c3ccccc3OC)ncn2)c1)c1ccccc1 (stereo not drawn) | 3100 nM | 
COc1ccccc1-c1cc(Nc2cccc(P(=O)(O)O)c2)ncn1 | 429 nM | inhibition [1]: 56%; inhibition [2]: 40%; viability at 168 h, 2.5 µM [3]: 90%; viability at 168 h, 1.25 µM [4]: 90%; Host cell viability relative to infected untreated cells [5]: 130%; competitive inhibition (qualitative) [6]: Active
CCOP(=O)(CC)c1ccc(Nc2cc(-c3ccccc3OC)ncn2)cc1 (stereo not drawn) | 418 nM | 

Structure (SMILES) | IC50 (CDK9/cyclin T1) | also measured
CCCP(=O)(Cc1ccc(Nc2cc(-c3cccc(N)c3)ncn2)cc1)OCC (stereo not drawn) | 7470 nM | 
CCOP(=O)(Oc1ccc(Nc2cc(-c3ccccc3OC)ncn2)cc1)c1ccccc1 (stereo not drawn) | 2840 nM | 
CCOP(=O)(OCC)c1cccc(Nc2cc(-c3ccccc3OC)ncn2)c1 | 1040 nM | 
CN1CC[C@H](c2c(O)cc(O)c3c(=O)cc(-c4ccccc4Cl)oc23)[C@H](O)C1 |  | inhibition [1]: 99%; inhibition [2]: 84%
CCOP(=O)(c1ccccc1)c1ccc(Nc2cc(-c3cccc(N)c3)ncn2)cc1 (stereo not drawn) | 6500 nM | 
CCOP(=O)(Cc1cc(Nc2cc(-c3ccccc3OC)ncn2)ccc1C)OCC | 5220 nM | 
CCOP(=O)(Cc1ccc(Nc2cc(-c3ccccc3OC)ncn2)cc1)OCC | 490 nM | inhibition [1]: 77%; inhibition [2]: 51%
CCOP(=O)(Oc1cccc(Nc2cc(-c3cccc(N)c3)ncn2)c1)c1ccccc1 (stereo not drawn) | 5330 nM | 
CCOP(=O)(Nc1cc(Nc2cc(-c3ccccc3OC)ncn2)ccc1C)c1ccccc1 (stereo not drawn) | 5240 nM | inhibition [1]: 19%; inhibition [2]: 18%
CCOP(=O)(CC)Cc1cc(Nc2cc(-c3cccc([N+](=O)[O-])c3)ncn2)ccc1C (stereo not drawn) | 7020 nM | 
CCOP(=O)(CC)c1cccc(Nc2cc(-c3cccc(N)c3)ncn2)c1 (stereo not drawn) | 9800 nM | 
CCOP(=O)(c1ccccc1)c1ccc(Nc2cc(-c3ccccc3OC)ncn2)cc1 (stereo not drawn) | 523 nM | 
CCOP(=O)(Cc1cccc(Nc2cc(-c3cccc([N+](=O)[O-])c3)ncn2)c1)OCC | 9870 nM | 
CCOP(=O)(Oc1cc(Nc2cc(-c3ccccc3OC)ncn2)ccc1C)c1ccccc1 (stereo not drawn) | 4140 nM | inhibition [1]: 8%; inhibition [2]: 19%
CCOP(=O)(Cc1cccc(Nc2cc(-c3ccccc3OC)ncn2)c1)OCC | 333 nM | viability at 168 h, 2.5 µM [3]: 100%; viability at 168 h, 1.25 µM [4]: 91%
CCOP(=O)(CC)Cc1ccc(Nc2cc(-c3ccccc3OC)ncn2)cc1 (stereo not drawn) | 743 nM | 

Further lines, with some results ahead:

IC50 (CDK9/cyclin T1) | Structure (SMILES) | also measured
6940 nM | CCCP(=O)(Cc1cccc(Nc2cc(-c3cccc(OC)c3)ncn2)c1)OCC (stereo not drawn) | 
580 nM | COc1ccccc1-c1cc(Nc2ccc(P(=O)(O)O)cc2)ncn1 | 
4580 nM | CCOP(=O)(OCC)C(O)c1ccc(Nc2cc(-c3cccc([N+](=O)[O-])c3)ncn2)cc1 (stereo not drawn) | 
510 nM | CCOP(=O)(OCC)C(O)c1ccc(Nc2cc(-c3ccccc3OC)ncn2)cc1 (stereo not drawn) | inhibition [1]: 94%; inhibition [2]: 68%
517 nM | CCOP(=O)(Cc1cccc(Nc2cc(-c3ccccc3OC)ncn2)c1)c1ccccc1 (stereo not drawn) | 
4100 nM | O=[N+]([O-])c1cccc(-c2cc(Nc3cccc(P(=O)(O)O)c3)ncn2)c1 | 
3320 nM | Nc1cccc(-c2cc(Nc3ccc(P(=O)(O)O)cc3)ncn2)c1 | inhibition [1]: 98%; inhibition [2]: 67%
> 10000 nM | CCOP(=O)(OCC)c1cccc(Nc2cc(-c3cccc([N+](=O)[O-])c3)ncn2)c1 | 
8060 nM | CCCP(=O)(Cc1cccc(Nc2cc(-c3cccc([N+](=O)[O-])c3)ncn2)c1)OCC (stereo not drawn) | 
5530 nM | CCCP(=O)(Cc1ccc(Nc2cc(-c3cccc([N+](=O)[O-])c3)ncn2)cc1)OCC (stereo not drawn) | 
248 nM | CCCOc1ccccc1-c1cc(Nc2cccc(CP(=O)(CCC)OCC)c2)ncn1 (stereo not drawn) | competitive inhibition (qualitative) [6]: Active
> 10000 nM | CCCP(=O)(OCC)c1ccc(Nc2cc(-c3cccc([N+](=O)[O-])c3)ncn2)cc1 (stereo not drawn) | 
652 nM | CCCP(=O)(Cc1ccc(Nc2cc(-c3ccccc3OC)ncn2)cc1)OCC (stereo not drawn) | 
1130 nM | Nc1cccc(-c2cc(Nc3ccc(CP(=O)(O)O)cc3)ncn2)c1 | 
254 nM | CCCP(=O)(Cc1cccc(Nc2cc(-c3ccccc3OCC)ncn2)c1)OCC (stereo not drawn) | competitive inhibition (qualitative) [6]: Active
5410 nM | CCCP(=O)(Cc1cccc(Nc2cc(-c3ccc(OC)cc3)ncn2)c1)OCC (stereo not drawn) | 
> 10000 nM | CCOP(=O)(c1ccccc1)c1ccc(Nc2cc(-c3cccc([N+](=O)[O-])c3)ncn2)cc1 (stereo not drawn) | 
> 10000 nM | CCOP(=O)(Cc1ccc(Nc2cc(-c3cccc([N+](=O)[O-])c3)ncn2)cc1)OCC | 
186 nM | CCCP(=O)(Cc1cccc(Nc2cc(-c3ccc(F)cc3OC)ncn2)c1)OCC (stereo not drawn) | 

IC50 (CDK9/cyclin T1) | Structure (SMILES) | also measured
1150 nM | CCCP(=O)(OCC)c1ccc(Nc2cc(-c3ccccc3OC)ncn2)cc1 (stereo not drawn) | 
> 10000 nM | CCCP(=O)(Cc1cccc(Nc2cc(-c3cccc(OCc4ccccc4)c3)ncn2)c1)OCC (stereo not drawn) | 
> 10000 nM | CCOP(=O)(Cc1cccc(Nc2cc(-c3cccc([N+](=O)[O-])c3)ncn2)c1)c1ccccc1 (stereo not drawn) | 
601 nM | CCCP(=O)(Cc1cccc(Nc2cc(-c3ccccc3Oc3ccccc3)ncn2)c1)OCC (stereo not drawn) | 
346 nM | CCOP(=O)(CC)Cc1cc(Nc2cc(-c3cccc(N)c3)ncn2)ccc1C (stereo not drawn) | 
> 10000 nM | CCOP(=O)(CC)c1ccc(Nc2cc(-c3cccc(N)c3)ncn2)cc1 (stereo not drawn) | 
> 10000 nM | CCOP(=O)(CC)c1ccc(Nc2cc(-c3cccc([N+](=O)[O-])c3)ncn2)cc1 (stereo not drawn) | 
682 nM | CCCP(=O)(Cc1cccc(Nc2cc(-c3cccc(N)c3)ncn2)c1)OCC (stereo not drawn) | 
210 nM | CCCP(=O)(Cc1cccc(Nc2cc(-c3ccccc3OC(C)C)ncn2)c1)OCC (stereo not drawn) | 
> 10000 nM | CCOP(=O)(OCC)C(O)c1cccc(Nc2cc(-c3cccc([N+](=O)[O-])c3)ncn2)c1 (stereo not drawn) | 
261 nM | CCCP(=O)(O)Cc1cccc(Nc2cc(-c3ccccc3OC)ncn2)c1 | competitive inhibition (qualitative) [6]: Active
> 10000 nM | CCOP(=O)(CC)c1cccc(Nc2cc(-c3cccc([N+](=O)[O-])c3)ncn2)c1 (stereo not drawn) | 
> 10000 nM | CCCP(=O)(OCC)c1ccc(Nc2cc(-c3cccc(N)c3)ncn2)cc1 (stereo not drawn) | 
> 10000 nM | CCOP(=O)(OCC)c1ccc(Nc2cc(-c3cccc([N+](=O)[O-])c3)ncn2)cc1 | 
> 10000 nM | CCCP(=O)(Cc1cccc(Nc2cc(-c3ccccc3CC)ncn2)c1)OCC (stereo not drawn) | 
2100 nM | O=[N+]([O-])c1cccc(-c2cc(Nc3ccc(CP(=O)(O)O)cc3)ncn2)c1 | 
1400 nM | CCOP(=O)(OCC)C(O)c1cccc(Nc2cc(-c3cccc(N)c3)ncn2)c1 (stereo not drawn) | 
2390 nM | CCCP(=O)(Cc1cccc(Nc2cc(-c3cccc(OC)c3OC)ncn2)c1)OCC (stereo not drawn) | 
> 10000 nM | CCOP(=O)(OCC)c1ccc(Nc2cc(-c3cccc(N)c3)ncn2)cc1 | inhibition [1]: 18%; inhibition [2]: 35%
